# Results gathered from unrelated publications.
# MAPK14: Mitogen-activated protein kinase 14 (MAPK14, Homo sapiens, UniProt Q16539)
# Dihydrofolate reductase: Dihydrofolate reductase (Bos taurus, UniProt P00376)
# Si: Sucrase-isomaltase, intestinal (Si, Rattus norvegicus, UniProt P23739)
# HTR1A: 5-hydroxytryptamine receptor 1A (HTR1A, Homo sapiens, UniProt P08908)
SMILES,target,effect on,action,technique,IC50
c1ccc(Cc2[nH]nc(-c3ccccn3)c2-c2ccnc3ccccc23)cc1,MAPK14,enzyme activity,inhibitor,ADP detection,5.2 µM
COc1ccc(N2N=C(C(C)=O)SC2=C(C#N)C(=O)c2ccc(Nc3cnccn3)cc2)cc1,Dihydrofolate reductase,enzyme activity,inhibitor,,3.82 µM
c1ccc(-c2[nH]ccc2-c2ccnc3ccccc23)nc1,MAPK14,enzyme activity,inhibitor,ADP detection,> 30 µM
CC(=O)C1=NN(c2ccccc2)C(=C(C#N)C(=O)c2ccc(Nc3cnccn3)cc2)S1,Dihydrofolate reductase,enzyme activity,inhibitor,,1.95 µM
COc1cc(C(=O)O)ccc1O,Si,enzyme activity,inhibitor,absorbance,1650 µM
CC(C)(C)NS(=O)(=O)c1cccc(C(=O)N2CC3(CCC4(CC4)CC3)c3cc(NS(C)(=O)=O)ccc32)c1,"Kinesin-like protein KIFC1 (KIFC1, Homo sapiens, UniProt Q9BW19)",ATPase activity,inhibitor,,> 100 µM
N=c1sc(C(=O)c2ccc(Nc3cnccn3)cc2)nn1-c1ccc([N+](=O)[O-])cc1,Dihydrofolate reductase,enzyme activity,inhibitor,,4.48 µM
COc1cc(C=O)cc(OC)c1O,Si,enzyme activity,inhibitor,absorbance,1110 µM
COc1ccccc1N1CCN(CC(C(=O)NC(C)(C)C)c2ccccc2)CC1 (stereo not drawn),HTR1A,cAMP,antagonist,TR-FRET,0.376 µM
CNCc1cc(-c2cc(O)ccc2OC(F)(F)F)ccc1F,"Estrogen receptor (ESR1, Homo sapiens, UniProt P03372, D538G)",coactivator recruitment,,TR-FRET,~18 µM
Fc1ccc(Cc2[nH]nc(-c3ccccn3)c2-c2ccnc3ccccc23)cc1,MAPK14,enzyme activity,inhibitor,ADP detection,3.5 µM
CN1CCC(CNc2ccc3ncc(-c4cccc(OC(F)(F)F)c4)n3n2)CC1,HTR1A,cAMP,agonist,,7.13 µM
